In paper PMC9306949 (Clinical Pharmacology in Drug Development, 2022):
“Also recorded” adds a separate entry of the source. Where two headings read alike, the source gives them in different places. Marks after values point to notes of the source that are not given here.

Key:
[1] = cited from earlier work
[2] = Safety: treatment-emergent adverse events; format: in vivo, human
[3] = cited from earlier work; remark: listed apart in the source
MIC‐1 [4] = conditions: patients with solid tumors/MM and AML; cited from earlier work
[5] = physiologically based PK modeling; cited from earlier work
MIC‐1 [6] = experiment: Serum MIC-1 pharmacodynamics; format: in vivo, human; conditions: for P, baseline predose MIC‐1 concentration / MIC‐1 %CFBC24 (percent change from predose concentration at 24 hours) / MIC‐1 %CFBCmax (percent change from predose concentration at Cmax) / MIC‐1 AUC0‐24 / MIC‐1 AUC0‐inf / MIC‐1 AUC0‐t / MIC‐1 C24 / MIC‐1 FoldC24 (C24/P): serum, mean (%CV)
[7] = cited from earlier work; remark: listed apart in the source
[8] = format: in vivo, human; conditions: for exposure in UGT1A1*28 heterozygous poor metabolizers (6/7 TA repeats) vs WT (6/6 TA repeats): Treatment A, n = 16 vs n = 12; for C24: mean (%CV)
[9] = tested on: T, B, and natural killer lymphocytes in peripheral blood; experiment: Immunophenotyping of whole blood; format: in vivo, human; conditions: periods 1 and 4; absolute counts and percentages
Summary of the method: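 Healthy adults took single 60-mg oral doses of the test compound. Whole blood (K2EDTA) was drawn at screening, predose on day 1 of periods 1 and 4, and on day 5 (96 h postdose). A validated GLP flow cytometry method gave absolute counts and percentages of peripheral T, B and NK lymphocytes.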

[10] = Urine excretion of navtemadlin and M1; format: in vivo, human
[11] = monoprotic carboxylic acid; cited from earlier work
[12] = cynomolgus macaques; cited from earlier work
[13] = single 60-mg doses, healthy subjects
[14] = Treatment A: 60 mg new tablet fasted
[15] = Treatment B: 60 mg new tablet fed
[16] = Treatment C: 60 mg old tablet fasted
[17] = period 1 (old tablet fasted), 0-48 h urine

## CC(C)[C@@H](CS(=O)(=O)C(C)C)N1C(=O)[C@@](C)(CC(=O)O)C[C@H](c2cccc(Cl)c2)[C@H]1c1ccc(Cl)cc1 [Navtemadlin]
[1]
  protein‐bound: 97.5%
[2]; Treatment A (Combined): new tablet fasted
  All TEAEs: Number of Subjects with TEAE: 5
[2]; Treatment B: new tablet fed
  All TEAEs: Number of Subjects with TEAE: 2
[2]; Treatment C: old tablet fasted (period 1)
  All TEAEs: Number of Subjects with TEAE: Nine
[2]; occurred only with treatment C (old tablet, fasted)
  incidence of constipation (TEAE): 13%
[2]; occurred with all treatments A, B, and C
  incidence of headache (TEAE): 10%
[2]; reported once, treatment B (new tablet fed)
  TEAE related to navtemadlin: Headache
[2]; [13]
  discontinuations due to adverse events: without any discontinuations; also recorded: no subject discontinued due to an AE
  serious adverse events or deaths: No serious adverse events or deaths occurred; also recorded: No deaths or serious AEs occurred
  severity of adverse events: mild
[3]
  solubility, pH dependence: increases with increasing pH
MIC‐1 [4]
  effect on serum PD marker MIC‐1: dose‐ and plasma concentration–dependent increases
[5]
  fraction absorbed: ~100%
MIC‐1 [6]; 60‐mg dose, healthy subjects
  pharmacodynamic half‐life of MIC‐1 serum elevations: > 20 h
MIC‐1 [6]; Treatment A, AUC in nM • h
  correlation navtemadlin AUC0‐t vs MIC‐1 AUC0‐t, intercept: 1.97
  correlation navtemadlin AUC0‐t vs MIC‐1 AUC0‐t, slope: 0.0006
MIC‐1 [6]; Treatment A: 60 mg new tablet fasted (periods 2-4)
  P, baseline predose MIC‐1 concentration: 170 (119.8); 60 pg/mL
MIC‐1 [6]; [14]
  MIC‐1 %CFBC24 (percent change from predose concentration at 24 hours): 2297 (101); 60%
  MIC‐1 %CFBCmax (percent change from predose concentration at Cmax): 3759 (103.5); 60%
  MIC‐1 AUC0‐24: 32743 (49.4); 60 pg • h/mL
  MIC‐1 AUC0‐inf: 96215 (51.9); 31 pg • h/mL
  MIC‐1 AUC0‐t: 89409 (48.7); 60 pg • h/mL
  MIC‐1 C24: 1318 (50.5); 60 pg/mL
  MIC‐1 FoldC24 (C24/P): 24.0 (96.8); 60
MIC‐1 [6]; Treatment B: 60 mg new tablet fed (periods 2-4)
  P, baseline predose MIC‐1 concentration: 214 (133.2); 30 pg/mL
MIC‐1 [6]; [15]
  MIC‐1 %CFBC24 (percent change from predose concentration at 24 hours): 1778 (115.5); 30%
  MIC‐1 %CFBCmax (percent change from predose concentration at Cmax): 2684 (115.7); 30%
  MIC‐1 AUC0‐24: 29820 (52.7); 30 pg • h/mL
  MIC‐1 AUC0‐inf: 67607 (35.1); 16 pg • h/mL
  MIC‐1 AUC0‐t: 81332 (54.2); 30 pg • h/mL
  MIC‐1 C24: 1209 (47.7); 30 pg/mL
  MIC‐1 FoldC24 (C24/P): 18.8 (109.4); 30
MIC‐1 [6]; Treatment C: 60 mg old tablet fasted (period 1)
  P, baseline predose MIC‐1 concentration: 505 (41); 30 pg/mL
MIC‐1 [6]; [16]
  MIC‐1 %CFBC24 (percent change from predose concentration at 24 hours): 139 (61.8); 30%
  MIC‐1 %CFBCmax (percent change from predose concentration at Cmax): 393 (62.5); 30%
  MIC‐1 AUC0‐24: 34365 (53.4); 30 pg • h/mL
  MIC‐1 AUC0‐inf: 110915 (30.5); 4 pg • h/mL
  MIC‐1 AUC0‐t: 91175 (38.5); 30 pg • h/mL
  MIC‐1 C24: 1144 (38.4); 30 pg/mL
  MIC‐1 FoldC24 (C24/P): 2.39 (36); 30
[7]; dose range of 15 mg to 480 mg
  dose dependence of exposure: linear
[7]; patients with solid tumors
  apparent oral central volume of distribution: 62.9 L
[8]; B vs A: new tablet fed vs fasted
  delay of tmax after a meal: 1 h
[8]
  exposure in UGT1A1*28 heterozygous poor metabolizers (6/7 TA repeats) vs WT (6/6 TA repeats): slightly lower
[8]; listed as navtemadlin
  exposure in UGT1A1*28 heterozygous poor metabolizers (6/7 TA repeats) vs WT (6/6 TA repeats): generally comparable
[8]; all 3 treatments
  time of second peak after dosing (enterohepatic recirculation): around 10 hours
[8]; human, plasma, oral, 60 mg
  tmax: 2.01 h
[8]; n = 12 positive vs n = 18 negative
  PK in H. pylori–positive vs H. pylori–negative subjects: not markedly different; also recorded: not markedly affected
[8]; new tablet fed vs fasted
  decrease in extent of exposure (AUC0‐24, AUC0‐t, AUC0‐inf) with a high‐fat meal: 12% to 18%
[8]; new tablet, fasted
  intersubject variability, AUC0‐24 %CV: 55%
  intersubject variability, Cmax %CV: 66%
[8]; new tablet, Wilcoxon signed-rank, alpha level of 0.1
  difference in median tmax between fed and fasted conditions, significance: statistically significant
[8]; plasma, Treatment A: 60-mg new tablet, fasted
  C24: 37.4 (83.9); 60 ng/mL
[8]; plasma, Treatment B: 60-mg new tablet, fed (high-fat meal)
  C24: 29.3 (83.3); 30 ng/mL
[8]; plasma, Treatment C: 60-mg old tablet, fasted
  C24: 29.3 (83.6); 30 ng/mL
[8]; reference formulation: new tablet, fasted
  intrasubject variability of PK parameters: < 30%
[8]; test-reference: B (new tablet fed) minus A (new tablet fasted)
  tmax, difference of medians (90%CI): 0.5 (0.004‐0.9) ^e , ^f h
[8]; test-reference: C (old tablet fasted) minus A (new tablet fasted)
  tmax, difference of medians (90%CI): 0.1 (–0.3 to 0.6) ^e , ^f h
[9]
  lymphocyte subsets and monocytes, postdose (96 hours) vs predose: did not differ
[10]; [17]
  mean amount excreted in urine: 12.1 µg
  mean fraction of dose excreted in urine: 0.02%
[10]; single 60-mg dose, healthy subjects
  urine excretion: negligible
[11]
  pKa: 4.35
[12]
  urinary excretion route: minor excretion route
